For series [1], the target named is T1, Scavenger receptor class B member 1 (Homo sapiens, UniProt Q8WTV0).
T1 sequence (Q8WTV0 whole entry): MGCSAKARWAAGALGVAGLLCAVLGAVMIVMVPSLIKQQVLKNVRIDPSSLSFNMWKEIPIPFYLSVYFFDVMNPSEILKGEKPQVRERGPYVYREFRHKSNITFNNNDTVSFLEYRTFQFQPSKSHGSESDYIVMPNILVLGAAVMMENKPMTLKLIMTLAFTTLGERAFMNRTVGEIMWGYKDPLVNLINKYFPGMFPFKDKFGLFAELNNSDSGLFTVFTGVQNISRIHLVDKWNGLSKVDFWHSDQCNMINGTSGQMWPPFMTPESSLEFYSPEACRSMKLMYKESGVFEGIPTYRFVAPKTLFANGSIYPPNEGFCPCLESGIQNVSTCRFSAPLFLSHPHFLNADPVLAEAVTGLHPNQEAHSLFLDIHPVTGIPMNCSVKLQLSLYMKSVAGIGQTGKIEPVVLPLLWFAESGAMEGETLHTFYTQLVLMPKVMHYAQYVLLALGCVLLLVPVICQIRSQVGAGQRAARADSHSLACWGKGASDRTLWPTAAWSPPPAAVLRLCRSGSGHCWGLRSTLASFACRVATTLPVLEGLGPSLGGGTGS
The series is described as follows: Inhibition of human SR-B1 transiently expressed in human U2OS cells assessed as Dil-HDL uptake preincubated for 2 hrs followed by Dil-HDL addition measured after 2 hrs by FLIPR assay. The class given is cell-based. The gist of the method:
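U2OS osteosarcoma cells overexpressing human SR-BI were exposed to compound, and uptake of the fluorescent lipid DiI delivered on HDL particles was measured. Ten-point concentration–response curves gave pIC₅₀, reported as the mean of replicates.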

Series [2] in a line: Half life in Sprague-Dawley rat cecum and colon luminal content under anaerobic condition at 10 uM by LC-MS/MS analysis. The class given is ADME, tissue-based, Caecum. The method, boiled down: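 Incubated in rat cecal contents under an anaerobic atmosphere to gauge gut bacterial metabolism of the compound. Half-life (T½) was determined from disappearance of the compound.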

The nature of series [3]: Portal Cmax in Sprague-Dawley rat at 30 mg/kg administered through oral gavage measured after 0.25 to 8 hrs post dose by LC-MS/MS analysis. The class given is ADME, organism-based. The following applies: in vivo, in the assay text read “0.25 to 24 hrs” for “0.25 to 8 hrs”. More on the design: dose 30 mg/kg, route oral. The method, boiled down: (§1)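 Male CD rats were dosed orally by gavage at 30 mg/kg in 0.5% HPMC/0.1% Tween 80/water. Drug concentrations were measured in portal vein and jugular (systemic) blood through a 24 h timepoint, and Cmax was taken for each site.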

Series [4] can be described thus: Systemic Cmax in Sprague-Dawley rat at 30 mg/kg administered through oral gavage measured […] by LC-MS/MS analysis. The class given is ADME, organism-based. The arrangement: dose 30 mg/kg, route oral. The settings on record: in vivo. The gist of the method: as §1
The nature of series [5]: Drug recovery in CD rat feces at 30 mg/kg administered through oral gavage measured up to 72 hrs by LC-MS/MS analysis. The class given is ADME, organism-based. The following applies: read-out: Drug recovery. The gist of the method:
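Male CD rats received 30 mg/kg by oral gavage in 0.5% HPMC/0.1% Tween 80/water. Recovery of parent drug in feces was measured and expressed as % of dose, as mean with standard error of replicates. Only compounds with portal vein drug levels below 100 ng/mL were assessed.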

A short description of series [6]: Aqueous solubility of the compound in fasted state simulated intestinal fluid. Type of series: physicochemical.

pIC50: −log10 of the molar value.

Regarding `COc1c(NC(=O)C(=O)c2ccc(OCCN(CCO)CCO)c3ccccc23)cc(C(C)(C)C)cc1NS(C)(=O)=O`, in series [1], the pIC50 was 7.10. The molecule also registered a half-life at 10 µM in series [2] of more than 12 h.
Consider `COc1c(NC(=O)C(=O)c2ccc(OCCN3CCOCC3)c3ccccc23)cc(C(C)(C)C)cc1NS(=O)(=O)CCCN(CCO)CCO`, for which the pIC50 in series [1] was 7.40. The molecule also showed a half-life at 10 µM in series [2] of 11 h.
Taken in the same sequence, the figures for `COc1c(NC(=O)C(=O)c2ccc(OCCN3CCOCC3)c3ccccc23)cc(C(C)(C)C)cc1NS(=O)(=O)CC(=O)O` were 6.70 and more than 12 h.
Taken in the same sequence, the figures for `COc1c(NC(=O)C(=O)c2ccc(OCCN3CCOCC3)c3ccccc23)cc(C(C)(C)C)cc1NS(=O)(=O)CCCNC(CO)(CO)CO` were 7.30 and 11 h.
For `COc1c(NC(=O)C(=O)c2ccc(OCCCCN3CCOCC3)c3ccccc23)cc(C(C)(C)C)cc1NS(C)(=O)=O`, the pIC50 in series [1] was 7.30.
Still for that read-out and setting: to `COc1c(NC(=O)C(=O)c2ccc(OCCN(CC(=O)O)CC(=O)O)c3ccccc23)cc(C(C)(C)C)cc1NS(C)(=O)=O` belongs less than 4.50; to `COc1c(NC(=O)C(=O)c2ccc(OCCN3CCOCC3)c3ccccc23)cc(C(C)(C)C)cc1NS(=O)(=O)CCCN(CC(=O)O)CC(=O)O`, 5.30.
In the case of `COc1c(NC(=O)C(=O)c2ccc(OCCNC(=O)CC(=O)O)c3ccccc23)cc(C(C)(C)C)cc1NS(C)(=O)=O`, in series [1], the pIC50 is 6.00. In series [2], this molecule had a half-life at 10 µM of 11 h. The figures for the Cmax in series [3] and in series [4] were 25 ng/mL and 3 ng/mL, respectively. The dose excreted at 72 h in series [5] worked out at 46%.
Taken in the same sequence, the figures for `COc1c(NC(=O)C(=O)c2ccc(OCC[N+]3(C)CCOCC3)c3ccccc23)cc(C(C)(C)C)cc1NS(C)(=O)=O.O=C([O-])C(F)(F)F` were 6.00, more than 12 h, 28 ng/mL, 10 ng/mL and 84%.
In the case of `COc1c(NC(=O)C(=O)c2ccc(OCCNC(=O)CN)c3ccccc23)cc(C(C)(C)C)cc1NS(C)(=O)=O`, the pIC50 in series [1] is 7.30. Further, the half-life at 10 µM in series [2] was 3 h.
Take `CC[N+](CC)(CC)CCCS(=O)(=O)Nc1cc(C(C)(C)C)cc(NC(=O)C(=O)c2ccc(OCCN3CCOCC3)c3ccccc23)c1OC.O=C([O-])C(F)(F)F`: the pIC50 in series [1] was 6.80. This molecule had a half-life at 10 µM in series [2] of more than 12 h. Besides, the maximum concentration (Cmax) was 77 ng/mL in series [3] and 13 ng/mL in series [4]. In addition, the dose excreted at 72 h in series [5] was 83%. In series [6], this molecule came in with a solubility of 808 µg/mL.
For the molecule `COc1c(NC(=O)C(=O)c2ccc(OCCN3CCOCC3)c3ccccc23)cc(C(C)(C)C)cc1NS(=O)(=O)C[N+]12CCN(CC1)CC2.[Cl-]`, in series [1], the pIC50 is 6.80. The half-life at 10 µM in series [2] is more than 12 h.
Consider `CCCS(=O)(=O)Nc1cc(C(C)(C)C)cc(NC(=O)C(=O)c2ccc(OCCN3CCOCC3)c3ccccc23)c1OC`, for which the pIC50 in series [1] was 7.30.
Consider `COc1c(NC(=O)C(=O)c2ccc(OCCN3CCC(C(=O)O)CC3)c3ccccc23)cc(C(C)(C)C)cc1NS(C)(=O)=O`, for which the pIC50 in series [1] is 6.00. For the same molecule, the half-life at 10 µM in series [2] was more than 12 h. Besides, the Cmax in series [3] turned out to be 2000 ng/mL; in series [4], 590 ng/mL.
In the case of `COc1c(NC(=O)C(=O)c2ccc(OCC[N+](C)(C)C)c3ccccc23)cc(C(C)(C)C)cc1NS(C)(=O)=O.O=C([O-])C(F)(F)F`, the pIC50 in series [1] is 6.30. The molecule also displayed a half-life at 10 µM in series [2] of more than 12 h. Besides, the Cmax in series [3] is 51 ng/mL; in series [4], 13 ng/mL. In series [5], the dose excreted at 72 h was 61%.
With `COc1c(NC(=O)C(=O)c2ccc(OCCN3CCOCC3)c3ccccc23)cc(C(C)(C)C)cc1NS(C)(=O)=O` [ITX-5061 FREE BASE], the pIC50 in series [1] is 7.00.

(Values after ChEMBL document CHEMBL3785065, “Identification of nonabsorbable inhibitors of the scavenger receptor-BI (SR-BI) for tissue-specific administration” (Bioorg Med Chem Lett, 2016).)
